Assay results: article PMC11406655 (Therapeutic Advances in Hematology, 2024)
Where “and” joins values, the source holds several entries; their conditions need not be identical. Equal values may be shown once.

Columns and labels:
[1] = system: patients with relapsed and/or refractory MDS, CMML, or AML; assay: Clinical response per International Working Group criteria, PFS and OS; format: in vivo, human
[2] = system: patients with relapsed and/or refractory MDS, CMML, or AML; assay: Safety: adverse events, dose-limiting toxicities and deaths; format: in vivo, human
Procedure, shortened: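 Open-label, multicenter part 1 in adults with relapsed/refractory MDS, CMML or secondary AML. The 300 mg dose-expansion cohort took the test compound orally once daily with water only, at about the same time (±4 h), on every day of 28-day cycles. Deaths were split into ⩽30 days or >30 days after the last dose. The analysis covered all patients given at least one dose.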

CC(=O)N1CCC(Nc2cc(C(=O)NC[C@H](O)CN3CCc4ccccc4C3)ncn2)CC1 [GSK3326595]
Best overall response: CR ([1]; 300 mg once daily oral, n = 17): 0 n (%) | Best overall response: Disease progression ([1]; 300 mg once daily oral, n = 17): 9 (53) n (%) | Best overall response: HI ([1]; 300 mg once daily oral, n = 17): 0 n (%) | Best overall response: Not evaluable ([1]; 300 mg once daily oral, n = 17): 3 (18) n (%) | Best overall response: PR ([1]; 300 mg once daily oral, n = 17): 0 n (%) | Best overall response: SD ([1]; 300 mg once daily oral, n = 17): 4 (24) n (%) | Best overall response: SD lasting <8 weeks ([1]; 300 mg once daily oral, n = 17): 2 (12) n (%) | Best overall response: SD lasting ⩾8 weeks ([1]; 300 mg once daily oral, n = 17): 2 (12) n (%) | Best overall response: mCR ([1]; 300 mg once daily oral, n = 17): 1 (6) n (%) | Clinical benefit rate (CR + mCR + PR + SD ⩾8 weeks + HI) ([1]; 300 mg once daily oral, n = 17): 3 (18) n (%) | Overall response rate (CR + mCR + PR) ([1]; 300 mg once daily oral, n = 17): 1 (6) n (%) | Best overall response: CR ([1]; 400 mg once daily oral, n = 13): 0 n (%) | Best overall response: Disease progression ([1]; 400 mg once daily oral, n = 13): 4 (31) n (%) | Best overall response: HI ([1]; 400 mg once daily oral, n = 13): 0 n (%) | Best overall response: Not evaluable ([1]; 400 mg once daily oral, n = 13): 4 (31) n (%) | Best overall response: PR ([1]; 400 mg once daily oral, n = 13): 0 n (%) | Best overall response: SD ([1]; 400 mg once daily oral, n = 13): 5 (38) n (%) | Best overall response: SD lasting <8 weeks ([1]; 400 mg once daily oral, n = 13): 3 (23) n (%) | Best overall response: SD lasting ⩾8 weeks ([1]; 400 mg once daily oral, n = 13): 2 (15) n (%) | Best overall response: mCR ([1]; 400 mg once daily oral, n = 13): 0 n (%) | Clinical benefit rate (CR + mCR + PR + SD ⩾8 weeks + HI) ([1]; 400 mg once daily oral, n = 13): 2 (15) n (%) | Duration of complete marrow remission ([1]; 1 patient, plain language summary): approximately 8 months | Clinical benefit rate (CR + mCR + PR + SD ⩾8 weeks + HI) ([1]; Total, 400 or 300 mg once daily oral, N = 30): 5 (17) n (%) | Best overall response: CR ([1]; Total, N = 30): 0 n (%) | Best overall response: Disease progression ([1]; Total, N = 30): 13 (43) n (%) | Best overall response: HI ([1]; Total, N = 30): 0 n (%) | Best overall response: Not evaluable ([1]; Total, N = 30): 7 (23) n (%) | Best overall response: PR ([1]; Total, N = 30): 0 n (%) | Best overall response: SD ([1]; Total, N = 30): 9 (30) n (%) | Best overall response: SD lasting <8 weeks ([1]; Total, N = 30): 5 (17) n (%) | Best overall response: SD lasting ⩾8 weeks ([1]; Total, N = 30): 4 (13%) n (%) and 4 (13) n (%) | Best overall response: mCR ([1]; Total, N = 30): 1 (3%) n (%) and 1 (3) n (%) | Overall response rate (CR + mCR + PR) ([1]; Total, N = 30): 1 (3) n (%) | Patients meeting CBR criteria ([1]; Total, N = 30): 17% | Patients not evaluable ([1]; Total, N = 30): 23% | Patients with disease progression while on study treatment ([1]; Total, N = 30): 43% | Duration of mCR ([1]; one patient with MDS, 300-mg cohort): 245 days | Died (during the study) ([2]; 300 mg, n = 17): 14 (82%) n (%) | GSK3326595-related TEAE: AE leading to study treatment withdrawn ([2]; 300 mg, n = 17): 2 (12) n (%) | GSK3326595-related TEAE: Anemia ([2]; 300 mg, n = 17): 2 (12) n (%) | GSK3326595-related TEAE: Any SAE ([2]; 300 mg, n = 17): 3 (18) n (%) | GSK3326595-related TEAE: Any TEAEs ([2]; 300 mg, n = 17): 13 (76) n (%) | GSK3326595-related TEAE: Any grade 3/4 TEAE ([2]; 300 mg, n = 17): 8 (47%) n (%) and 8 (47) n (%) | GSK3326595-related TEAE: Decreased appetite ([2]; 300 mg, n = 17): 3 (18) n (%) | GSK3326595-related TEAE: Decreased platelet count ([2]; 300 mg, n = 17): 5 (29) n (%) | GSK3326595-related TEAE: Dysgeusia ([2]; 300 mg, n = 17): 4 (24) n (%) | GSK3326595-related TEAE: Fatal SAE ([2]; 300 mg, n = 17): 1 (6) n (%) | GSK3326595-related TEAE: Fatigue ([2]; 300 mg, n = 17): 2 (12) n (%) | GSK3326595-related TEAE: Nausea ([2]; 300 mg, n = 17): 4 (24) n (%) | GSK3326595-related TEAE: Neutrophil count decreased ([2]; 300 mg, n = 17): 2 (12) n (%) | GSK3326595-related TEAE: Thrombocytopenia ([2]; 300 mg, n = 17): 2 (12) n (%) | TEAE: AE leading to dose interruption ([2]; 300 mg, n = 17): 10 (59) n (%) | TEAE: AE leading to dose reduction ([2]; 300 mg, n = 17): 1 (6) n (%) | TEAE: AE leading to study treatment withdrawn ([2]; 300 mg, n = 17): 3 (18) n (%) | TEAE: Anemia ([2]; 300 mg, n = 17): 7 (41) n (%) | TEAE: Any AE ([2]; 300 mg, n = 17): 17 (100) n (%) | TEAE: Any SAE ([2]; 300 mg, n = 17): 12 (71) n (%) | TEAE: Decreased appetite ([2]; 300 mg, n = 17): 4 (24) n (%) | TEAE: Decreased platelet count ([2]; 300 mg, n = 17): 8 (47) n (%) | TEAE: Diarrhea ([2]; 300 mg, n = 17): 7 (41) n (%) | TEAE: Dysgeusia ([2]; 300 mg, n = 17): 7 (41) n (%) | TEAE: Dyspnea ([2]; 300 mg, n = 17): 6 (35) n (%) | TEAE: Fatal SAE ([2]; 300 mg, n = 17): 5 (29%) n (%) and 5 (29) n (%) | TEAE: Fatigue ([2]; 300 mg, n = 17): 6 (35) n (%) | TEAE: Nausea ([2]; 300 mg, n = 17): 5 (29) n (%) | Died (during the study) ([2]; 400 mg, n = 13): 11 (85%) n (%) | GSK3326595-related TEAE: AE leading to study treatment withdrawn ([2]; 400 mg, n = 13): 0 n (%) | GSK3326595-related TEAE: Anemia ([2]; 400 mg, n = 13): 1 (8) n (%) | GSK3326595-related TEAE: Any SAE ([2]; 400 mg, n = 13): 3 (23) n (%) | GSK3326595-related TEAE: Any TEAEs ([2]; 400 mg, n = 13): 9 (69) n (%) | GSK3326595-related TEAE: Any grade 3/4 TEAE ([2]; 400 mg, n = 13): 5 (38%) n (%) and 5 (38) n (%) | GSK3326595-related TEAE: Decreased appetite ([2]; 400 mg, n = 13): 1 (8) n (%) | GSK3326595-related TEAE: Decreased platelet count ([2]; 400 mg, n = 13): 3 (23) n (%) | GSK3326595-related TEAE: Dysgeusia ([2]; 400 mg, n = 13): 3 (23) n (%) | GSK3326595-related TEAE: Fatal SAE ([2]; 400 mg, n = 13): 0 n (%) | GSK3326595-related TEAE: Fatigue ([2]; 400 mg, n = 13): 4 (31) n (%) | GSK3326595-related TEAE: Nausea ([2]; 400 mg, n = 13): 2 (15) n (%) | GSK3326595-related TEAE: Neutrophil count decreased ([2]; 400 mg, n = 13): 2 (15) n (%) | GSK3326595-related TEAE: Thrombocytopenia ([2]; 400 mg, n = 13): 1 (8) n (%)
